Screening data (PubChem)
PLCg1 inh – blocks human PLC-gamma1 enzyme activity; purified PLC-gamma1, fluorogenic substrate, fluorescence; inhibition, % at 12.2 µM; hit rate 0.84% among 370,000; AID 720700; in the data active = inhibition above about 9.5%
Target sequence (P19174 whole entry, looked up): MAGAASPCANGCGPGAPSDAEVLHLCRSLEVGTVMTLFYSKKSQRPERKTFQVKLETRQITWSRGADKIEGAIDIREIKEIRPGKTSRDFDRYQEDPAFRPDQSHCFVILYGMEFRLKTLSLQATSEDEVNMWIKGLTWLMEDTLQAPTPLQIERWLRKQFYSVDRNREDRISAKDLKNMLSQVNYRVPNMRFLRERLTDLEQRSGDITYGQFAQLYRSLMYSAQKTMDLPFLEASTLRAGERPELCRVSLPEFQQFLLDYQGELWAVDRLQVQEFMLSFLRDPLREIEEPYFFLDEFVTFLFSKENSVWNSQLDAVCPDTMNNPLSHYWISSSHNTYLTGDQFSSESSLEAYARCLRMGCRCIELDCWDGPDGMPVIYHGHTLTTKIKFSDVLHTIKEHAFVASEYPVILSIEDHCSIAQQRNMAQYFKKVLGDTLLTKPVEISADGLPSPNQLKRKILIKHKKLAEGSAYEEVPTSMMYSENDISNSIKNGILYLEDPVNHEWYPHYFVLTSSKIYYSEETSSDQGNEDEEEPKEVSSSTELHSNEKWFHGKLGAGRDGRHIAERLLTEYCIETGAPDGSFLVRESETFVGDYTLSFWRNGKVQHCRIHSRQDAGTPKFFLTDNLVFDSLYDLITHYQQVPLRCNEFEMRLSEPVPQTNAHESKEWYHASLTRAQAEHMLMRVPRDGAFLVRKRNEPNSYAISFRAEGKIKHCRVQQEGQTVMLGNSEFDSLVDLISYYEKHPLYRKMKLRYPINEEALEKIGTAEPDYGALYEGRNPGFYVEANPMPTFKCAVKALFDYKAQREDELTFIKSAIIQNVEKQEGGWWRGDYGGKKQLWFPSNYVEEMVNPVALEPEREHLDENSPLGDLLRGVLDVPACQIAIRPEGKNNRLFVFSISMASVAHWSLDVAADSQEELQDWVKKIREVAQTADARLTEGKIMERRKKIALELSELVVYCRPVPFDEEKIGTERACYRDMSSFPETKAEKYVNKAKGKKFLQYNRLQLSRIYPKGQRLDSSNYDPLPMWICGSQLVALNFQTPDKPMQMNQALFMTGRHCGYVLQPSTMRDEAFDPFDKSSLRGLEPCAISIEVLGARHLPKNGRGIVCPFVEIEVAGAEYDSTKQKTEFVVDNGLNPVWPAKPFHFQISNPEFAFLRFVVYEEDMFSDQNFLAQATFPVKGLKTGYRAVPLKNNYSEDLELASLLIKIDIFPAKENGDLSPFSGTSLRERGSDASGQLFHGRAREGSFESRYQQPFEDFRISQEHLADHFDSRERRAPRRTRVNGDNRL
PLC-beta3 inh – PLC-beta3 (human) inhibition, primary screen; hit rate 0.18% among 370,000; Purified PLC-beta3, fluorogenic substrate, fluorescence; Q01970; inhibition, % at 12.2 µM; AID 720704;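 also: 0% = median of compound wells on plate and 100% = full blocker control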
NTR1 ag – agonists of human neurotensin receptor NTR1; P30989; activation, % at 20 µM; hit rate 0.17% among 330,000; NTR1-U2OS beta-arrestin-GFP spot imaging, agonist mode;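 active = activation at or above 40% of the spot to cytoplasm intensity ratio, with at least 20 cells analyzed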;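 also: 0% = DMSO without peptide and 100% = 100 nM NTR1 peptide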
Arrestin-AP2 inh – blocks beta-arrestin peptide binding to AP2 adaptin. inhibition, % at 10 µM. hit rate 0.31% among 340,000. FITC-arrestin peptide / GST-AP2 beads, flow cytometry; AP2 beta2 appendage carries R879A mutation;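 active = inhibition above a set limit, near 3 SD of compounds lacking own fluorescence, cut at about 54% in these data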;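 also: plate controls were DMSO wells for no effect and 5 µM unlabelled arrestin peptide for full effect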
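test system = AP2 appendage R879A on GSH beads | buffer or medium = PBS plus Tween 20 (0.05%) and BSA (0.1%) | incubation = 12 min plus 1 h, RT | detection = bead flow cytometry, FITC channel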
PLCgamma1 ctr – counter-screen for PLC-beta3 inhibitors: inhibitors of human PLC-gamma1. shares compounds with PLCg1 inh. purified PLC-gamma1, fluorogenic substrate, fluorescence. inhibition, % at 12.3 µM. hit rate 3.1% among 3,300; in the data active = inhibition above about 9.5%
PLCbeta3 conf – confirmation of human PLC-beta3 inhibitors | shares compounds with PLCg1 inh | purified PLC-beta3, fluorogenic substrate fluorescence | inhibition, % at 12.3 µM | hit rate 1% among 3,300 | AID 743261
* hit, by the source's call; i = inactive; . = no result given. Shown are actives, neighbours in structure and some others; about 1.3% of the full set was active somewhere. Rule as the data show it, unless noted: active = inhibition above about 11%; inactive = the rest.

SMILES | PLCg1 inh | PLC-beta3 inh | NTR1 ag | Arrestin-AP2 inh | PLCgamma1 ctr | PLCbeta3 conf
COc1cc(C)c(S(=O)(=O)N2CCCC2)cc1C | 2 | 3 | 1 | -1 | . | .
COC(=O)C1CN(CCO)CCS(=O)(=O)N1Cc1cn(Cc2ccccc2Br)nn1 (stereo not drawn) | -2 | 3 | . | . | . | .
CCN(CC)c1ccc(NC(=O)CSc2nc3ccccc3c(=O)n2-c2ccc(C)cc2)cc1 | 12* | 9 | . | . | -7 | -4
COc1ccc(-c2noc(C3CCCN(C(=O)Nc4ccc5c(c4)OCO5)C3)n2)cc1 (stereo not drawn) | 3 | 4 | . | . | . | .
CCOC(=O)CNC(=O)N(C)[C@H]1C[C@H]2c3[nH]c4c(-c5cccc(C)c5)cccc4c3CCN2C(=O)[C@H]1[C@H](C)O | -411 | i | . | . | . | .
CCOC(=O)N1CCN(C(=O)C[C@H]2C[C@@]3(C(=O)OC)C(=C[C@H](C(C)(C)C)O[C@@H]3C)N(Cc3cccc4ccccc34)C2=O)CC1 | 2 | 4 | . | . | . | .
C[C@H](O)[C@@H]1CN2CCc3ccc(-c4ccc5c(c4)OCO5)cc3[C@@H]2C[C@@H]1N(C)CC1CCCCC1 | -6 | -3 | . | . | . | .
O=C(/C=C/c1ccco1)NC(=S)Nc1ccc(C(=O)O)cc1 | 26* | -11 | 0 | 40 | 17* | -7
O=C(NCc1ccco1)c1ccc(Br)c(S(=O)(=O)N2CCCCC2)c1 | 11* | 9 | 0 | 1 | -2 | 1
Cc1cnc(C(=O)OCC(=O)NCc2ccc3c(c2)OCO3)cn1 | 3 | 11* | 2 | 6 | -3 | -4
O=C(O)c1cccc(Nc2ccncc2[N+](=O)[O-])c1 | 11* | 6 | 0 | 1 | -8 | -2
Cc1c(C(=O)NCc2ccccc2)oc2ccc(S(=O)(=O)N3CCC4(CC3)OCCO4)cc12 | 10* | 1 | 2 | 50 | -7 | -2
O=C1c2cccnc2C(=O)N1c1cccc([N+](=O)[O-])c1 | 16* | 0 | 1 | 4 | -2 | -3
COc1ccc(C2NC(=O)NC(C)=C2C(=O)OCC2CCCCC2)cc1OC (stereo not drawn) | 11* | -1 | -1 | 9 | -4 | -1
COc1cc(OC)c(C2CC(=O)N3CN(C)CSC3=C2C#N)cc1OC (stereo not drawn) | -8 | -19 | -1 | 1 | . | .
COC(=O)[C@H](C(C)C)N(Cc1cn(Cc2ccccc2)nn1)S(=O)(=O)c1ccc(F)cc1Br | 4 | 3 | . | . | . | .
O=S(=O)(c1ccccc1Br)N(Cc1cn(CC2CCCCC2)nn1)C1CC1 | 3 | 1 | . | . | . | .
Cc1ccc2nc3n(c(=O)c2c1)CCCCC3 | 11* | 5 | -1 | -2 | -7 | -4
O=C(c1cc(F)cc(F)c1)N1CCCC(c2nc(-c3cccs3)no2)C1 (stereo not drawn) | 1 | -1 | . | . | . | .
O=[N+]([O-])c1cc(Br)c2c(c1)CCN2 | 3 | 13* | . | . | -6 | -1
COc1ccc(OCC(=O)Nc2ccccc2C(=O)NC(C)C)cc1 | -1 | 0 | 0 | -4 | . | .
Cc1ccc(S(=O)(=O)N2CCCCC2)cc1C(=O)NCCc1ccccc1 | -2 | -8 | 0 | -1 | . | .
N#Cc1c(NC(=O)C2CC(c3ccccc3Cl)=NO2)sc2c1CCC2 (stereo not drawn) | -2 | -6 | 9 | 31 | . | .
COc1cccc(C(=O)NNS(=O)(=O)c2ccccc2)c1 | 12* | 3 | . | . | -5 | -2
O=C(c1ccco1)N1CCN=C1SCc1ccccc1Cl | -2 | 17* | 0 | 8 | -1 | 1
SMILES | PLCg1 inh | PLC-beta3 inh | NTR1 ag | Arrestin-AP2 inh | PLCgamma1 ctr | PLCbeta3 conf
Cc1ccccc1C(=O)N[C@H](C(=O)N1CCC[C@H]1C(=O)NCCc1ccccc1Cl)C1CCCCC1 | 2 | 0 | . | . | . | .
CCSc1nnc(-c2ccncc2)o1 | 0 | 0 | 3 | 2 | . | .
O=c1[nH]c(C2CCN(S(=O)(=O)c3ccccc3)CC2)nc2c1nnn2Cc1ccc2c(c1)OCCO2 | 10* | -3 | 4 | 0 | -3 | -1
CC1CCN(C(=O)c2ccc3c(c2NCCO)C(=O)c2ccccc2C3=O)CC1 | 10* | 15* | 24 | -2 | 9 | 8
COC(=O)[C@H](CC(C)C)N(CCCc1cn(Cc2ccccc2)nn1)S(=O)(=O)c1ccc(F)cc1Br | 1 | -1 | . | . | . | .
COc1cc(-c2csc(N3CCC(C(N)=O)CC3)n2)cc(OC)c1OC | -1 | -1 | . | . | . | .
CCOc1ccc(S(=O)(=O)N2CCC(C(=O)N3CCCC3)CC2)cc1C | 11* | 3 | -2 | 10 | 3 | 2
CCC[C@H]1[C@@H](NC(=O)c2ccc(OC)cc2)CC[C@@]23CCCN2C(=O)CCC[C@@H]13 | 2 | 2 | . | . | . | .
COCCN1C(=O)C(O)=C(C(C)=O)C1c1ccc(OC)c(OC)c1 (stereo not drawn) | 3 | 3 | -1 | 0 | . | .
CN(C(=O)c1ccc2c(c1)C(=O)N(CCC1=CCCCC1)C2=O)C1CCCCC1 | 1 | 0 | 5 | -6 | . | .
CCCOP(=O)(c1ccc(N(C)C)cc1)C(O)c1ccccc1OC (stereo not drawn) | 10* | 5 | 3 | 2 | -1 | 1
Cc1occc1C(=O)NCc1ccc2c(c1)OCO2 | 11* | 4 | -1 | 14 | -7 | -1
CCOc1ccc2nc(SCC(=O)Nc3ncccn3)[nH]c2c1 | 11* | 5 | 2 | -7 | -5 | -2
Cc1ccc2c(c1)N(CC(=O)NC1CCCC1)C(=O)C(C)O2 (stereo not drawn) | 0 | -4 | 0 | -2 | . | .
Cc1cc(NC(=O)c2cc(-c3ccccc3)on2)n(-c2ccccc2)n1 | 9 | 12* | 5 | -2 | -9 | -8
COc1ccc(N2CCN(C(=O)C(=O)c3c[nH]c4ccccc34)CC2)cc1 | 9.8* | -2 | 0 | 12 | -4 | -1
Cc1ccc(NC(=O)CSc2nnc(C3CCCCC3)n2N)cc1F | 13* | 3 | 0 | 16 | -3 | 1
CC(=O)Nc1ccc(S(=O)(=O)N2c3ccc(F)cc3CCC2C)cc1 (stereo not drawn) | 10* | -4 | 0 | 12 | -7 | -3
O=C(NCc1ccccn1)C1CCN(Cc2cnn(-c3ccccc3)c2-n2cccc2)CC1 | 1 | 1 | -1 | 2 | . | .
O=[N+]([O-])c1ccc(Nc2ccccc2O)c([N+](=O)[O-])c1 | 9.5* | 5 | . | . | 1 | -1
O=C(COC(=O)C1=COCCO1)Nc1cccc(Oc2ccccc2)c1 | -1 | -1 | -3 | 16 | . | .
CCCCCc1cc(=O)oc2c(C(CCN3CCCC3)c3cc(OC)c(OC)c(OC)c3)c(OC)cc(OC)c12 (stereo not drawn) | -12 | -19 | 37 | 1 | . | .
Cc1ccc(OCCNCc2ccccc2)c(C)c1 | 0 | -1 | 1 | -23 | . | .
